Results: ChEMBL document CHEMBL1132258, “gamma-Aminobutyrate-A receptor modulation by 3-aryl-1-(arylsulfonyl)- 1,4,5,6-tetrahydropyridazines” (J Med Chem, 1999)

Assays:
[1] = molecular target: GABA-A receptor; anion channel; assay: In vitro binding affinity to the Gamma-aminobutyric acid A receptor complex in absence of GABA in rat cerebellum tissue; type: tissue-based
[2] = molecular target: T1, GABA-A receptor; anion channel (Rattus norvegicus) (UniProt O09028+P15431+P18506+P18508+P19969+P20236+P23574+P23576+P28471+P28473+P30191+P62813+P63079+P63138+Q91ZM7+Q9ES14); assay: Ratio of IC50 in the presence and absence of GABA.; type: functional
[3] = molecular target: GABA-A receptor; anion channel; assay: In vitro binding affinity to the Gamma-aminobutyric acid A receptor complex in presence of GABA in rat cerebellum tissue; type: tissue-based
Mus musculus [4] = assay: In vivo suppression of pentylenetetrazole-induced convulsions by the compound at the mentioned dose of, 1, i.p. ( mg/kg); out of 6 tested animals; type: functional
Method in brief: (§1)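 Mice were dosed ip with compound or vehicle (10 mL/kg). Pentylenetetrazole 85 mg/kg sc was given 1 h later. Mice were housed individually and watched for 30 min for clonic convulsions, scored present or absent. Results are reported as number convulsed over number tested.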

Mus musculus [5] = assay: In vivo suppression of pentylenetetrazole-induced convulsions by the compound at the mentioned dose of, 10, i.p. (mg/kg); out of 6 tested animals; type: functional; method in brief: as §1
Mus musculus [6] = assay: In vivo Horizontal screen test for motor impairment by the compound at the mentioned dose of 10, i.p. (mg/kg); out of 6 tested animals; type: functional
Method in brief: (§2)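 Mice were dosed ip with compound or vehicle (10 mL/kg). After 1 h, just before sc pentylenetetrazole, they were placed on an inverted horizontal screen. Passing meant climbing to the top side within 1 min. Results are reported as number passed over number tested.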

Mus musculus [7] = assay: In vivo Horizontal screen test for motor impairment by the compound at the mentioned dose of 1, i.p. ( mg/kg); out of 6 tested animals; type: functional; method in brief: as §2
Mus musculus [8] = assay: In vivo Horizontal screen test for motor impairment by the compound at the mentioned dose of 100, i.p. ( mg/kg); out of 6 tested animals; type: functional; method in brief: as §2
Mus musculus [9] = assay: In vivo suppression of pentylenetetrazole-induced convulsions by the compound at the mentioned dose of, 100, i.p. ( mg/kg); out of 6 tested animals; type: functional; method in brief: as §1
Mus musculus [10] = assay: In vivo suppression of pentylenetetrazole-induced convulsions by the compound at the mentioned dose of, 30, i.p. (mg/kg); out of 6 tested animals; type: functional
Method in brief: (§3)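 Mice received compound or vehicle (10 mL/kg) po or ip. After 1 h they got pentylenetetrazole 85 mg/kg sc. They were housed individually and observed 30 min for clonic convulsions (present/absent). Result given as number convulsed/number tested.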

Mus musculus [11] = assay: In vivo Horizontal screen test for motor impairment by the compound at the mentioned dose of 30, i.p. (mg/kg); out of 6 tested animals; type: functional
Method in brief: (§4)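 Mice were dosed orally or ip (vehicle 10 mL/kg). At 1 h, just before PTZ, each was placed on an inverted horizontal screen and scored pass/fail for climbing to the top side within 1 min. Result given as number passed/number tested.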

[12] = molecular target: T1, GABA-A receptor; anion channel (Rattus norvegicus); assay: Relative binding to GABA-A receptor in the presence and absence of GABA; type: functional
Mus musculus [13] = assay: In vivo suppression of pentylenetetrazole-induced convulsions by the compound at the mentioned dose of, 10, i.p. (mg/kg); out of 12 tested animals; type: functional; method in brief: as §3
Mus musculus [14] = assay: In vivo suppression of pentylenetetrazole-induced convulsions by the compound at the mentioned dose of, 30, i.p. (mg/kg); out of 11 tested animals; type: functional; method in brief: as §3
Mus musculus [15] = assay: In vivo Horizontal screen test for motor impairment by the compound at the mentioned dose of 30, i.p. (mg/kg); out of 11 tested animals; type: functional; method in brief: as §4
Mus musculus [16] = assay: In vivo Horizontal screen test for motor impairment by the compound at the mentioned dose of 1, i.p. ( mg/kg); out of 12 tested animals; type: functional; method in brief: as §4
Mus musculus [17] = assay: In vivo suppression of pentylenetetrazole-induced convulsions by the compound at the mentioned dose of, 1, i.p. ( mg/kg); out of 12 tested animals; type: functional; method in brief: as §3
Mus musculus [18] = assay: In vivo Horizontal screen test for motor impairment by the compound at the mentioned dose of 30, p.o. (mg/kg); out of 12 tested animals; type: functional; method in brief: as §4
Mus musculus [19] = assay: In vivo suppression of pentylenetetrazole-induced convulsions by the compound at the mentioned dose of, 30, p.o. (mg/kg); out of 12 tested animals; type: functional; method in brief: as §3
Mus musculus [20] = assay: In vivo Horizontal screen test for motor impairment by the compound at the mentioned dose of 10, i.p. (mg/kg); out of 12 tested animals; type: functional; method in brief: as §4

| Structure (SMILES) | IC50 [1] [µM] | GS [2] | IC50 [3] [µM] | other results |
| --- | --- | --- | --- | --- |
| CCCCc1ccc(C2=NN(P(=O)(OC)c3ccccc3)CCC2)cc1 (configuration not stated) | 2 | 4 | 0.5 | – |
| COP(=O)(c1ccccc1)N1CCCC(c2ccc(F)cc2)=N1 (configuration not stated) | > 11 | 1.1 | 10 | – |
| COc1ccc(C2=NN(P(=O)(OC)c3ccccc3)CCC2)cc1 (configuration not stated) | > 11 | 1.7 | 6.4 | – |
| O=P(OC1CCCC1)(c1ccccc1)N1CCCC(c2ccc(Cl)c(Cl)c2)=N1 (configuration not stated) | – | 32.6 | – | – |
| CCCCc1ccc(C2=NN(S(=O)(=O)c3ccc(C)cc3)CCC2)cc1 | > 11 | 5 | 2.2 | – |
| COP(=O)(c1ccccc1)N1CCCC(c2ccccc2)=N1 (configuration not stated) | – | – | > 11 | – |
| CCOP(=O)(c1ccccc1)N1CCCC(c2ccc(Cl)c(Cl)c2)=N1 (configuration not stated) | 1.39 | 1.3 | 1.05 | Induced convulsion (Mus musculus [4]): 6 number convulsed; Induced convulsion (Mus musculus [5]): 6 number convulsed; Horizontal screen (Mus musculus [6]): 5 number passed; Horizontal screen (Mus musculus [7]): 5 number passed |
| CCc1ccc(C2=NN(S(=O)(=O)c3ccc(I)cc3)CCC2)cc1 | 10 | 11.1 | 0.9 | – |
| CC(C)OP(=O)(c1ccccc1)N1CCCC(c2ccc(Cl)c(Cl)c2)=N1 (configuration not stated) | 10 | 7.1 | 1.4 | Horizontal screen (Mus musculus [8]): 0 number passed; Induced convulsion (Mus musculus [9]): 4 number convulsed |
| CCCCc1ccc(C2=NN(P(=O)(OCC)c3ccccc3)CCC2)cc1 (configuration not stated) | 1.12 | 1.5 | 0.73 | Induced convulsion (Mus musculus [5]): 5 number convulsed; Horizontal screen (Mus musculus [6]): 5 number passed |
| CCCCc1ccc(S(=O)(=O)N2CCCC(c3ccc(CC(C)C)cc3)=N2)cc1 | > 11 | – | > 11 | – |
| CCOP(=O)(c1ccccc1)N1CCCC(c2ccc(Cl)c(C(F)(F)F)c2)=N1 (configuration not stated) | 5.4 | 4.9 | 1.1 | – |
| C[C@]12CC[C@@H](O)C[C@@H]1CC[C@@H]1[C@@H]2CC[C@]2(C)[C@@H](C(=O)CO)CC[C@@H]12 | 3.05 | 33.9 | 0.09 | – |
| CCCCc1ccc(S(=O)(=O)N2CCCC(c3ccc(C(C)C)cc3)=N2)cc1 | – | – | 10 | – |
| CCCCCCc1ccc(C2=NN(S(=O)(=O)c3ccc(I)cc3)CCC2)cc1 | > 11 | – | > 11 | – |
| CC(C)Cc1ccc(C2=NN(S(=O)(=O)c3ccc(I)cc3)CCC2)cc1 | > 11 | – | > 11 | – |
| CCCCc1ccc(S(=O)(=O)N2CCCC(c3ccc(CC)cc3)=N2)cc1 | 3.77 | 2.1 | 1.8 | – |
| CC(C)c1ccc(C2=NN(S(=O)(=O)c3ccc(I)cc3)CCC2)cc1 | > 11 | 1.7 | 6.31 | – |
| CCCCc1ccc(C2=NN(S(=O)(=O)c3ccc(I)cc3)CCC2)cc1 | 10 | – | 0.77 | Induced convulsion (Mus musculus [10]): 6 number convulsed; Horizontal screen (Mus musculus [11]): 3 number passed; GABA shift [12]: 13.7 |
| COP(=O)(c1ccccc1)N1CCCC(c2ccc(Cl)c(C(F)(F)F)c2)=N1 (configuration not stated) | 8.3 | 1.3 | 6.6 | – |
| CCCCc1ccc(C2=NN(S(=O)(=O)c3ccc(Cl)cc3)CCC2)cc1 | > 11 | – | > 11 | – |
| COP(=O)(c1ccccc1)N1CCCC(c2ccc(Br)cc2)=N1 (configuration not stated) | > 11 | – | > 11 | – |
| CCCCc1ccc(C2=NN(S(=O)(=O)c3ccc(CCCC)cc3)CCC2)cc1 | > 11 | 52.4 | 0.21 | Induced convulsion (Mus musculus [13]): 8 number convulsed; Induced convulsion (Mus musculus [14]): 10 number convulsed; Horizontal screen (Mus musculus [15]): 10 number passed; Horizontal screen (Mus musculus [16]): 11 number passed; Induced convulsion (Mus musculus [17]): 9 number convulsed; Horizontal screen (Mus musculus [18]): 12 number passed; Induced convulsion (Mus musculus [19]): 12 number convulsed; Horizontal screen (Mus musculus [20]): 12 number passed |
| CCCCc1ccc(C2=NN(S(=O)(=O)c3ccccc3)CCC2)cc1 | > 11 | 10 | 1.1 | Horizontal screen (Mus musculus [8]): 4 number passed; Induced convulsion (Mus musculus [9]): 5 number convulsed |
| CCOP(=O)(c1ccccc1)N1CCCC(c2ccc(F)cc2)=N1 (configuration not stated) | > 11 | 1.1 | 10 | – |
| CC(=O)[C@H]1CC[C@H]2[C@@H]3CC[C@H]4C[C@H](O)CC[C@]4(C)[C@H]3CC[C@]12C [BREXANOLONE] | 2.61 | 32.6 | 0.08 | – |
